Laboratory results reported in ChEMBL document CHEMBL3992522, “Antileishmanial Activity of Pyrazolopyridine Derivatives and Their Potential as an Adjunct Therapy with Miltefosine” (J Med Chem, 2017).
Active and inactive are the calls of the source. No cut-off for these calls is given here.

Experiments:
Format in all cases: functional
Leishmania donovani [1] = experiment: Antileishmanial activity against Leishmania donovani MHOM/IN/80/DD8 amastigote forms harboring luciferase gene infected in mouse J774 cells at 50 uM after 72 hrs by Steady-Glo reagent based luminescence assay relative to control; conditions: for inhibition of growth at 50 µM: MHOM/IN/80/DD8, J774, 72 h, read-out: GI
In short: (§1)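 Stationary-phase luciferase-expressing Dd8 promastigotes infected into J774 macrophages (4×10^4/mL seeded, 24 h, 37 °C, 5% CO2) at 1:8 macrophage:parasite for 24 h. Non-internalised parasites washed off. Compounds added at 50 and 25 µM in RPMI/10% FBS for 72 h. Lysis with Steady-Glo luciferin reagent plus PBS, luminescence read. Inhibition relative to untreated infected controls.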

Leishmania donovani [2] = experiment: Antileishmanial activity against Leishmania donovani MHOM/IN/80/DD8 promastigote forms harboring luciferase gene at 25 uM after 72 hrs by Steady-Glo reagent based luminescence assay relative to control; conditions: MHOM/IN/80/DD8, 72 h, read-out: GI
In short: (§2)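 Exponential-phase Dd8-Luc promastigotes at 1×10^6/mL in M199 with 10% FBS, 24 °C, given 50 and 25 µM for 72 h. Vehicle 0.1% DMSO. Steady-Glo added 1:1, luminescence (RLU) read. IC50 from four-parameter Hill regression, derived only where inhibition exceeded 90%. Means of at least three independent experiments.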

Leishmania donovani [3] = experiment: Antileishmanial activity against Leishmania donovani MHOM/IN/80/DD8 amastigote forms harboring luciferase gene infected in mouse J774 cells at 25 uM after 72 hrs by Steady-Glo reagent based luminescence assay relative to control; conditions: for inhibition of growth at 25 µM: MHOM/IN/80/DD8, J774, 72 h, read-out: GI; in short: as §1
Leishmania donovani [4] = experiment: Antileishmanial activity against Leishmania donovani MHOM/IN/80/DD8 promastigote forms harboring luciferase gene at 50 uM after 72 hrs by Steady-Glo reagent based luminescence assay relative to control; conditions: MHOM/IN/80/DD8, 72 h, read-out: GI; in short: as §2

Compound | growth inhibition (GI) (Leishmania donovani [1]) | inhibition of growth at 25 µM (Leishmania donovani [2]) | growth inhibition (GI) (Leishmania donovani [3]) | inhibition of growth at 50 µM (Leishmania donovani [4]) | inhibition of growth at 50 µM (Leishmania donovani [1]) | inhibition of growth at 25 µM (Leishmania donovani [3])
COc1ccc(OC)c(-c2c3c(nc4c2c(-c2c[nH]c5ccccc25)nn4-c2ccc(Cl)cc2)CC(C)(C)CC3=O)c1 | inactive | 50.7% | inactive | 69.6% | – | –
COc1cc(-c2c3c(nc4c2c(-c2c[nH]c5ccccc25)nn4-c2ccc(Cl)cc2)-c2ccccc2C3=O)cc(OC)c1OC | inactive | 28.3% | inactive | 41.1% | – | –
CC1(C)CC(=O)c2c(nc3c(c(-c4c[nH]c5ccccc45)nn3-c3ccc(Cl)cc3)c2-c2ccc(Cl)cc2)C1 | inactive | 56.7% | inactive | 67.4% | – | –
O=C1C2=C(Nc3c(c(-c4c[nH]c5ccccc45)nn3-c3ccc(Cl)cc3)C2c2ccc(Cl)cc2)c2ccccc21 (stereo unspecified) | inactive | 49.1% | inactive | 62.4% | – | –
O=C1C2=C(Nc3c(c(-c4c[nH]c5ccccc45)nn3-c3ccc(F)cc3)C2c2ccc(Cl)cc2)c2ccccc21 (stereo unspecified) | inactive | 54.2% | inactive | 68.3% | – | –
COc1ccc(-c2c3c(nc4c2c(-c2c[nH]c5ccccc25)nn4-c2ccc(Cl)c(Cl)c2)CCC3=O)cc1OC | – | 52.4% | – | 81.1% | 34.3% | 20.8%
O=C1C2=C(Nc3c(c(-c4c[nH]c5ccccc45)nn3-c3ccc(Cl)cc3)C2c2cccs2)c2ccccc21 (stereo unspecified) | inactive | 65.3% | inactive | 69.2% | – | –
COc1ccc(-c2c3c(nc4c2c(-c2c[nH]c5ccccc25)nn4-c2ccc(Cl)cc2)CC(C)(C)CC3=O)cc1 | inactive | 44.3% | inactive | 52% | – | –
COc1ccc(C2C3=C(CC(C)(C)CC3=O)Nc3c2c(-c2c[nH]c4ccccc24)nn3-c2ccc(Cl)c(Cl)c2)cc1OC (stereo unspecified) | inactive | 52.3% | inactive | 59.5% | – | –
CC1(C)CC(=O)c2c(nc3c(c(-c4c[nH]c5ccccc45)nn3-c3ccc(F)cc3)c2-c2ccc(Cl)cc2Cl)C1 | inactive | 44.6% | inactive | 48.4% | – | –
COc1ccc(OC)c(-c2c3c(nc4c2c(-c2c[nH]c5ccccc25)nn4-c2ccc(Cl)cc2)CCC3=O)c1 | inactive | 61.2% | inactive | 67.2% | – | –
COc1ccc(OC)c(-c2c3c(nc4c2c(-c2c[nH]c5ccccc25)nn4-c2ccc(Cl)c(Cl)c2)CC(C)(C)CC3=O)c1 | – | 41.3% | – | 51.8% | 41.3% | 24.6%
COc1ccc(-c2c3c(nc4c2c(-c2c[nH]c5ccccc25)nn4-c2ccc(Cl)cc2)-c2ccccc2C3=O)cc1 | inactive | 27.5% | inactive | 33.4% | – | –
CC1(C)CC(=O)C2=C(C1)Nc1c(c(-c3c[nH]c4ccccc34)nn1-c1ccc(Cl)cc1)C2c1ccc(Cl)cc1 (stereo unspecified) | inactive | 62.5% | inactive | 65.4% | – | –
COc1cc(C2C3=C(CC(C)(C)CC3=O)Nc3c2c(-c2c[nH]c4ccccc24)nn3-c2ccc(Cl)cc2)cc(OC)c1OC (stereo unspecified) | – | 79.3% | – | 86.7% | 28.2% | 23.6%
COc1ccc(-c2c3c(nc4c2c(-c2c[nH]c5ccccc25)nn4-c2ccc(Cl)cc2)CC(C)(C)CC3=O)c(OC)c1OC | inactive | 40.2% | inactive | 54.3% | – | –
COc1ccc(OC)c(C2C3=C(CCC3=O)Nc3c2c(-c2c[nH]c4ccccc24)nn3-c2ccc(Cl)cc2)c1 (stereo unspecified) | – | 85.5% | – | 93.2% | 42.6% | 37.3%
COc1cc(C2C3=C(CCC3=O)Nc3c2c(-c2c[nH]c4ccccc24)nn3-c2ccc(F)cc2)cc(OC)c1O (stereo unspecified) | inactive | 56.5% | inactive | 66.9% | – | –
COc1ccc(-c2c3c(nc4c2c(-c2c[nH]c5ccccc25)nn4-c2ccc(Cl)c(Cl)c2)CC(C)(C)CC3=O)cc1OC | inactive | 59.4% | inactive | 74.1% | – | –
COc1ccc(OC)c(-c2c3c(nc4c2c(-c2c[nH]c5ccccc25)nn4-c2ccc(F)cc2)-c2ccccc2C3=O)c1 | inactive | 49.8% | inactive | 58.3% | – | –
COc1ccc(-c2c3c(nc4c2c(-c2c[nH]c5ccccc25)nn4-c2ccc(Cl)cc2)-c2ccccc2C3=O)c(OC)c1OC | inactive | 52.6% | inactive | 63.4% | – | –
COc1ccc(C2C3=C(Nc4c2c(-c2c[nH]c5ccccc25)nn4-c2ccc(Cl)cc2)c2ccccc2C3=O)c(OC)c1OC (stereo unspecified) | inactive | 64.2% | inactive | 67.4% | – | –
COc1cc(C2C3=C(CCC3=O)Nc3c2c(-c2c[nH]c4ccccc24)nn3-c2ccc(Cl)cc2)cc(OC)c1O (stereo unspecified) | – | 79.1% | – | 89.6% | 30.7% | 25.2%
CC1(C)CC(=O)C2=C(C1)Nc1c(c(-c3c[nH]c4ccccc34)nn1-c1ccc(Cl)cc1)C2c1cccs1 (stereo unspecified) | – | 82.5% | – | 86.5% | 51.7% | 43.8%
COc1cc(C2C3=C(CCC3=O)Nc3c2c(-c2c[nH]c4ccccc24)nn3-c2ccc(Cl)cc2)cc(OC)c1OC (stereo unspecified) | – | 78.4% | – | 81.2% | 59.6% | 45.2%
COc1cc(-c2c3c(nc4c2c(-c2c[nH]c5ccccc25)nn4-c2ccc(Cl)cc2)CCC3=O)cc(OC)c1OC | inactive | 66.8% | inactive | 72.3% | – | –
COc1ccc(OC)c(-c2c3c(nc4c2c(-c2c[nH]c5ccccc25)nn4-c2ccc(Cl)cc2)-c2ccccc2C3=O)c1 | inactive | 44.6% | inactive | 53.6% | – | –
COc1ccc(OC)c(-c2c3c(nc4c2c(-c2c[nH]c5ccccc25)nn4-c2ccc(F)cc2)CC(C)(C)CC3=O)c1 | – | 84.1% | – | 90.3% | 27.9% | 22.4%
CC1(C)CC(=O)C2=C(C1)Nc1c(c(-c3c[nH]c4ccccc34)nn1-c1ccc(F)cc1)C2c1ccc(Cl)cc1 (stereo unspecified) | inactive | 54.3% | inactive | 65.3% | – | –
